Laboratory results: publication PMC11210309 (Science Advances, 2021)

Experiments:
[1] = Apical-to-basolateral permeability; conditions: human, Caco-2
[2] = Apical-to-basolateral permeability; conditions: human
[3] = test system: β-catenin; assay: Western blot of β-catenin during hIEC differentiation; assay type: cell-based, human; conditions: differentiation of hIEC progenitors, 2 μM Wnt-C59 (Fig. 1F)
Summary of the method: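 hIEC progenitors are kept on 1% Matrigel in DMEM/F12 with EGF, R-spondin1 and insulin. They are seeded at 1.34 × 10^5 cells/cm2 on 1% Matrigel-coated Transwell inserts with 10 μM Y-27632 until near confluence. They are then switched to DMEM/F12 with EGF (100 ng/ml), 2 μM Wnt-C59, 1 mM VPA, 2% FBS, 2% B27, 1% N2, 2 mM l-glutamine, 1% NEAA and 15 mM Hepes.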

[4] = test system: hIECs; assay: qPCR of intestinal marker genes in compound-treated hIECs; assay type: cell-based, human; conditions: compound-treated hIECs in 2D culture (Fig. 1C)
[5] = test system: Notch signaling; assay: Western blot of cleaved NOTCH1 and HES1 during hIEC differentiation; assay type: cell-based, human; conditions: single treatment with VPA, 1 mM (Fig. 1F)

Molecule: COCCc1ccc(OCC(O)CNC(C)C)cc1 (centres unmarked) [metoprolol]
- Papp A→B at 2 h [1]: 35.5 ± 1 ×10⁻⁶ cm/s
- Papp A→B at 2 h [2]: 13.8 ± 0.74 ×10⁻⁶ cm/s

Molecule: Cc1cc(-c2ccc(CC(=O)Nc3ccc(-c4cccnc4)cc3)cc2)ccn1 [WNT C-59]
- Expression of β-catenin [3]: specifically inhibited

Molecule: O=C(O)Cc1ccccc1Nc1c(Cl)cccc1Cl [diclofenac]
- Papp A→B at 2 h [1]: 36.4 ± 1.13 ×10⁻⁶ cm/s
- Papp A→B at 2 h [2]: 12.5 ± 2.65 ×10⁻⁶ cm/s

Molecule: Insulin: acts in the intestinal epithelium via the insulin receptor; component of hIEC medium 1
- Differentiation into absorptive cells (VIL1 and ANPEP expression) [4]: specifically increased

Molecule: CC[C@H]1OC(=O)[C@H](C)[C@@H](O[C@H]2C[C@@](C)(OC)[C@@H](O)[C@H](C)O2)[C@H](C)[C@@H](O[C@@H]2O[C@H](C)C[C@H](N(C)C)[C@H]2O)[C@](C)(O)C[C@@H](C)C(=O)[C@H](C)[C@@H](O)[C@]1(C)O [erythromycin]
- Papp A→B at 2 h [1]: < 0.3 ×10⁻⁶ cm/s
- Papp A→B at 2 h [2]: 4.95 ± 0.14 ×10⁻⁶ cm/s

Molecule: CNC(=C[N+](=O)[O-])NCCSCc1ccc(CN(C)C)o1 [ranitidine]
- Papp A→B at 2 h [1]: 1.16 ± 0.09 ×10⁻⁶ cm/s
- Papp A→B at 2 h [2]: 11.6 ± 0.92 ×10⁻⁶ cm/s

Molecule: CC(C)NCC(O)COc1cccc2ccccc12 (centres unmarked) [propranolol]
- Papp A→B at 2 h [1]: 29.1 ± 0.97 ×10⁻⁶ cm/s
- Papp A→B at 2 h [2]: 13.1 ± 1.25 ×10⁻⁶ cm/s

Molecule: CCCC(CCC)C(=O)O [VPA, valproic acid]
- Notch signaling (cleaved NOTCH1 and HES1) [5]: notable enhancement

B1: R-spondin 1: an agonist of Wnt signaling (protein, UniProt Q2MKA7 21-263, looked up)
R-spondin-1: SRGIKGKRQRRISAEGSQACAKGCELCSEVNGCLKCSPKLFILLERNDIRQVGVCLPSCPPGYFDARNPDMNKCIKCKIEHCEACFSHNFCTKCKEGLYLHKGRCYPACPEGSSAANGTMECSSPAQCEMSEWSPWGPCSKKQQLCGFRRGSEERTRRVLHAPVGDHAACSDTKETRRCTVRRVPCPEGQKRRKGGQGRRENANRNLARKESKEAGAGSRRRKGQQQQQQQGTVGPLTSAGPA
- Expression of markers of major intestinal cell types (ISCs, enterocytes, secretory lineage cells) [4]: induced
